Measured values from the EternaBench riboswitch data.

Test system: MS2 coat protein
Assay: apparent Kd, MS2 coat protein; higher = weaker binding; RNA-MaP array; FMN 200 µM where present
Procedure, shortened: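 Each design was made on Illumina sequencing-chip clusters by stalled E. coli RNA polymerase and titrated with SNAP-549-labelled MS2 coat protein from 0.7 or 1.5 nM, doubling to 3 µM, in the absence and then the presence of constant ligand. The buffer was 100 mM Tris-HCl pH 7.5, 80 mM KCl, 4 mM MgCl2, BSA, DTT, yeast tRNA and Tween-20. The apparent Kd is the median of filtered per-cluster fits of binding curves, with green signal normalised to red-channel RNA signal and control-cluster median Fmax.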

[1] = designed as: OFF switch for flavin mononucleotide, no ligand
[2] = ligand present: flavin mononucleotide, designed as: OFF switch for flavin mononucleotide
[3] = designed as: ON switch for flavin mononucleotide, no ligand
[4] = ligand present: flavin mononucleotide, designed as: ON switch for flavin mononucleotide

Sequence | apparent Kd [1] [nM] | apparent Kd [2] [nM] | apparent Kd [3] [nM] | apparent Kd [4] [nM]
GCCGUAAAUGUGAGGAUAUACCUAUGGAAACAUAGGUAGAAGGCACAUGAGGAUCACCCAUGUCCUUAAUCGGC | 447 | 406 |  | 
GCUAGAGCAGGAUAUCUAGAUCCACACAUGAGGAUCACCCAUGUACAGUCGAAAGACUGAAGAGAAGGGCUCUAGC | 69.7 | 92.7 |  | 
AUACAUGAGGAUCACCCAUGUAAUUAAUUAAUUAAUAAGAUCAAGGAUAUCAGCUCGAUUAGAGCUGAGAAGGUGAUCACAUGU |  |  | 417 | 306
CCAAGAAUAGGAUAUACACCGUGUCAGCUUUUAUAUAUCGCACAUGAGGAUCACCCAUGUAGAAGGGUUCUCUC | 676 | 564 |  | 
AGCCUGCUGCGAGGAUAUCAACUAAAGGGUCCGAUUUCCGAGCGGAACAUGAGGAUCACCCAUGUUGAGAAGGCGCGAGUAUAG | 25.6 | 182 |  | 
GCAAUGUGAUAAGGAUAUCCAAUGGCAUCCCUAGGAGAAGGUAUCACAUGAGGAUCACCCAUGUGAAGGACGGGUUAUCGCAAA |  | 211 |  | 
GUGUACAUUCGAGGAUAUCGGAGAGAGAUCAUUCGAGAAGGCGAUUCAUGAUGUAUUAUCCUGGACAUGAGGAUCACCCAUGUG |  |  | 109 | 74.6
GGUGCGUAUGUGAGGAUAUGCUGGUCCUUGGCUCGGCAGAAGGCACAUGAGGAUCACCCAUGUGGUGUCGUGCC | 16.9 | 37.7 |  | 
GCAAUGCCUGACAUGAGGAUCACCCAUGUUAGAUUGUUAUGUCAGGAUAUUGUCUAGAAACUAGACAAGAAGGGAUGCAUUGCU |  |  | 313 | 25.1
GCGUCCCGCAGAGGAUAUGUUGUUCCGCCUACAUGAGGAUCACCCAUGUCAAAGGGCUGAUCCCGACAGAAGGCUGAAGGAUAC |  |  | 130 | 138
AAAUAACCUAGCAAAAUUUCCUCACAUGAGGAUCACCCAUGUAGAAGGCUGUCCUAAAAUAGGACAGAGGAUAUACGUGCUAGG | 6.82 | 107 |  | 
GCGUUCUUGUAGAAGGUACAUAAAAUCUAUUUUUAACACAUGAAACAUGAGGAUCACCCAUGUUGUAAGGAUAUACAUGAACGC |  |  | 7.03 | 5.88
AGAGCCUCGUGAGGAUAUACAUGAGGAUCACCCAUGUAAUAAGAUCAACGGAGGAAACUCCGAAUGUAGAAGGCACGAGGCUCA | 37.2 | 423 |  | 
GCACUUUUAUUUGAACCGAUUCGAACAUGAGGAUCACCCAUGUAGGAUAUGCUAAAAGUUGUGAUGCAGAAGGACAUUAAGUGC | 5.94 | 6.99 |  | 
UGUUGUAUUACAGGAUAUCUAGUAUUAUUAUUUAGAGAAGGGUAUUCACAUGAGGAUCACCCAUGUAUAUACGAGGAAGUUGUG |  |  | 38.2 | 40.1
UUGUUGUAUGUAGGAUAUGCAUAUUAUUAUUAUGCAGAAGGACAUGAGGAUCACCCAUGUAUAUUAUUAUUAUAUAUUAUAUAU | 30 | 49.3 |  | 
CGCUAUUACAUGAGGAUCACCCAUGUAUAUAUUGUAUUUUCGUAGGAUAUGCAGAAGAUUAAAGUGCAGAAGGACGUAAUAGCG |  |  | 29.1 | 7.48
GUUAUAACAGUCAGGAUAUUUAAGCUUAUCGAGCUAGAGAAGGGACAUGAGGAUCACCCAUGUAGCCUCGUUAG | 16 | 17.1 |  | 
ACAUGAGGAUGAGGAUAUUCAUCCAUGAGGAUAGAAGAAGGCAUACAUGAGGAUCACCCAUGUAUACACAUGAGGAUCCCUUAU | 44.5 | 121 |  | 
GUAGAGUAAGGAUAUGAUGAAUAGGAUAGAAUGGUUAGAAAUCAGAAGGUACAUGAGGAUCACCCAUGUAAUGU | 22.7 | 20.8 |  | 
GGCGGCGCGGGCCACCGCAGAACCAGAAGGACAUGAGGAUCACCCAUGUAACAAAACAGGGCGGUGUAGGAUAUGGCAGACCCG | 14.5 | 29.7 |  | 
CGAGGUGGAGUGAGGAUAUCGUGUUCGAAAGAACGUGAGAAGGCACAUGAGGAUCACCCAUGUGAUCCUGCUCG | 105 | 360 |  | 
UAAAAUUUACGAGGAUAUCCAAAGGUAGACAUAGGAGAAGGCGUACAUGAGGAUCACCCAUGUACCAAUAAAUGGGUUUCUCAA | 20.8 | 57.8 |  | 
GGUCCACAUGAGGAUCACCCAUGUUAGGAUAUCUCGCCCGAGUCGUUAUGGGCCAGGCAGAGAAGGAAUGUGAA | 20.4 | 18.8 |  | 

Sequence | apparent Kd [1] [nM] | apparent Kd [2] [nM] | apparent Kd [3] [nM] | apparent Kd [4] [nM]
UUGCCUCAGAACAUGAGGAUCACCCAUGUGCUGCGGGCAACGUAGGAUAUGAUGGUGCAACACCAUCAGAAGGAUGAUGGUACC |  |  | 5.62 | 5.45
AUUAUACAUGAGGAUCACCCAUGUAAUUAAUUAAUUAAGAUCAAGGAUAUCAGCUCGUUUAGAGCUGAGAAGGUGAUCACAUGU |  |  | 356 | 295
ACGGCUUAGUCAGGAUAUACAAGAUUGUGAGACUACAUGAGGAUCACCCAUGUAGAAGGGACUAAUCGUCUGAACAUUGCUUUC | 7.58 | 22.1 |  | 
GUGUGCUGAGGAUAUACAGAGGAAGAUAAUACAAUAUAAGUACAUGAGGAUCACCCAUGUAGAAGGCAGAGUGU | 28.2 | 26.4 |  | 
GCCUGCCGUGGCACGGUAGCACCGGAGGAUAUCCGCGUCGGUCAUGACAUGAGGAUCACCCAUGUGGAGAAGGCUGGUUUGUCC | 10.8 | 21.2 |  | 
GCUAUAGAUGUAGGAUAUCAUAUAGAAGCUAUGUGAGAAGGACAUGAGGAUCACCCAUGUCAAUGGCUGGAGCGAAGUUAUGGC | 30.4 | 35.2 |  | 
CUCAUGUAAGGAUAUCAGUAGUAAAAAAAUAAAAUUACUACUGAGAAGGUACAUGAGGAUCACCCAUGUCCUGG | 33.3 | 17.9 |  | 
AGUGUCAUCGAGAAGGCCUCAACAUGAGGAUCACCCAUGUUGAAAAGUGGGAGGAUAUCGAUGAUACAGCUACGUUUCGUAGCA |  |  | 9.79 | 4.98
UAUCCGCUAGGAUAUACUAUAUUGUCCUCGUGAGUGAUGCUACAUGAGGAUCACCCAUGUAGAAGGAGCGCGUG | 27.3 | 30.6 |  | 
AGUAUUGUAGGGUAUCCAACAUGAGGAUCACCCAUGUACCAGAGAAGGACCCAGGCAUUGCUUGGGUAGGAUAUCUGCGCAUCA | 18.4 | 193 |  | 
GAUCUCGUAGUGAGGAUAUUGCUCAUAGACAAUAGUAAGAAGGCACAUGAGGAUCACCCAUGUCGAGUGAGGUU | 69.9 | 143 |  | 
AUACAUGAGGAUCACCCAUGUUACAUGGCCUUGAUAGAUCGUAGAAGGAUGUUAUUAUUAAUUUCAUAGGAUAUACUAUUUAGU | 95.1 | 72.9 |  | 
CGUGCUAUGUAGAAGGCAGAUCUGAUUCAGAUCUGAGGAUAUACAUGAGGAUCACCCAUGUUAUGCACCAGCACGAGAGUGCAC |  | 11.5 |  | 
AGGUACAUCAUAGGAUAUCGUGUGUAAACAUGAGGAUCACCCAUGUCAUCCGAGAGUAUAUCGACCGAGAAGGGUGAUGUACCU |  |  | 22 | 32.5
UGAUCUUACAUGAGGAUCACCCAUGUAGGCCUGUAACUAACCAGAAGGCACGUAGAGUAAAACAGUGAGGAUAUGGAUGACGUA |  |  | 22.4 | 9.35
GGGUACAUCGGAGGAUAUCAUGUAAAUACAUGAGGAUCACCCAUGUUGAUGGAGACAUCGGAGAUUGAGAAGGCCGAUGUACCG |  |  | 41.9 | 6.03
CACGUCAGGAAACGGAGCGGCCAACAUGAGGAUCACCCAUGUGAGGAUAUGCCUACUAAAAGUAGGCAGAAGGCACAGAAGGCA | 38.2 | 160 |  | 
CGUUGGUCAGGAUAUGGUGGGCUGGUCGCGCGGCCGGGUGGCUAGAAGGGACAUGAGGAUCACCCAUGUACGGC | 21.5 | 40.5 |  | 
GGUGCCAUGUAGAAGGCAGACCUGAUUCAGAUCUGAGGAUAUACAUGAGGAUCACCCAUGUAAAGGCACCGCACGAGAGUGCAA | 6.05 | 8.57 |  | 
CGUGCGUAUGUGAGGAUAUGCUGGUCCUUGGAUCGGCAGAAGGCACAUGAGGAUCACCCAUGUGGUGUCGUUCC | 42.8 | 274 |  | 
UGGUACAUGGGAGGAUAUCCUCAUGAGACAUGAGGAUCACCCAUGUAUUAUAAGCCGAAAGGCAAGGAGAAGGCCCAUGUACCU |  |  | 90.2 | 19.5
AGUGUGUUAGGAUAUCGCAUAUGCUGGAGGAGGUGGAGUUACGAGAAGGAACAUGAGGAUCACCCAUGUAGGAC | 28.2 | 26.5 |  | 
AGGGUAUGAACAUGAGGAUCACCCAUGUAAACGGAAACGAAUGAGGAUAUCGAUAGCAAAGCUAUCGAGAAGGCAUGGGACCCU |  |  | 286 | 49.1
CGCUAGUCAGGAUAUACGAACAUGUCAAAAGACGUGAAGGGACAUGAGGAUCACCCAUGUAGAAGGGACUAGCA | 35.7 | 114 |  | 
